Data: ChEMBL document CHEMBL1150314, “Design and synthesis of N-alkyl oxindolylidene acetic acids as a new class of potent Cdc25A inhibitors” (Bioorg Med Chem Lett, 2008)

What follows are compounds tested against T1, M-phase inducer phosphatase 1 (Homo sapiens, UniProt P30304) (assay: Inhibition of human Cdc25A phosphatase activity).
T1 sequence (P30304 whole entry): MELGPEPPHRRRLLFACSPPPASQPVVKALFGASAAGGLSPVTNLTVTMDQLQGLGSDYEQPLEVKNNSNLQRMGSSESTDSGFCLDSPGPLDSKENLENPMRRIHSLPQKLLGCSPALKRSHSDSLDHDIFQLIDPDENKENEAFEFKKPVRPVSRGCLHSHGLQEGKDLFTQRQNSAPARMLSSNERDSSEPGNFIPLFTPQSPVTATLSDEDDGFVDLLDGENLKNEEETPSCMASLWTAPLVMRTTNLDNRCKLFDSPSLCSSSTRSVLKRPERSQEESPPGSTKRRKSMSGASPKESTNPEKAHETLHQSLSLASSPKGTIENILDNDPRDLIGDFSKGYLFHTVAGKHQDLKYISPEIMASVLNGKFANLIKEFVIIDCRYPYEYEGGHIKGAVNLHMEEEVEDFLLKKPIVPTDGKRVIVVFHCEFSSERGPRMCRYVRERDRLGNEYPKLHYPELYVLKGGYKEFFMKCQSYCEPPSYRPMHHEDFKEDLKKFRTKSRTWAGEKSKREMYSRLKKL
In short: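 Recombinant human Cdc25A catalytic domain; phosphatase activity measured by dephosphorylation of 40 μM O-methylfluorescein monophosphate in 50 mM Tris–HCl pH 8.0, 100 mM NaCl, 1 mM dithiothreitol. IC50 taken as mean of two–five experiments, with standard deviation reported.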
Work on `CCCCCCCCCCCCN1C(=O)C(=O)c2ccccc21` yielded an IC50 of 15 µM. In the case of `CC(C)CCC[C@@H](C)[C@H]1CCC2/C(=C/C(=O)O)CCC[C@@]21C` (stereo not given in full), the IC50 is reported as 12 µM. For `O=C(O)/C=C1/C(=O)N(CCCc2ccccc2)c2ccccc21`, the IC50 was greater than 100 µM. With `CCCCCCN1C(=O)/C(=C\C(=O)O)c2ccccc21` the IC50 was greater than 100 µM. In the case of `CCCCCCCCCCN1C(=O)/C(=C\C(=O)O)c2ccccc21`, the IC50 is reported as 12 µM. `CCCCCCCCCCCCN1C(=O)/C(=C\C(=O)O)c2ccccc21` gave an IC50 of 2.9 µM. `CCCCCCCCCCCCCCN1C(=O)/C(=C\C(=O)O)c2ccccc21` gave an IC50 of 1.7 µM. `CCCCCCCCCCCCN1C(=O)/C(=C/C(=O)OC)c2ccccc21` was tested, and the IC50 was 37 µM. Work on `CCCCCCCCCCCCN1C(=O)C(CC(=O)O)c2ccccc21` (stereo not given) yielded an IC50 of 50 µM. Work on `CCCCCCCCCCCCN1C(=O)/C(=N/O)c2ccccc21` yielded an IC50 of 33 µM. With `CCOCCOCCOCCN1C(=O)/C(=C/C(=O)O)c2ccccc21` the IC50 was greater than 100 µM. `CCCCCCCCCCN1C(=O)/C(=C/C(=O)O)c2ccccc21` gave an IC50 of 13 µM. Work on `CCCCCCCCCCCCN1C(=O)/C(=C/C(=O)O)c2ccccc21` yielded an IC50 of 2.6 µM. `CCCCCCCCCCCCCCN1C(=O)/C(=C/C(=O)O)c2ccccc21` showed an IC50 of 2.3 µM. With `CCCCCCN1C(=O)/C(=C/C(=O)O)c2ccccc21` the IC50 was greater than 100 µM. Compound `CCCCCCCCCCCCCCCCN1C(=O)/C(=C/C(=O)O)c2ccccc21` has an IC50 of 1.9 µM. `CCCCCCCCN1C(=O)/C(=C\C(=O)O)c2ccccc21` showed an IC50 of 39 µM. Work on `CCCCCCCCCCCCCCCCN1C(=O)/C(=C\C(=O)O)c2ccccc21` yielded an IC50 of 1.6 µM. Compound `CCCCCCCCCCCCn1cc(CC(=O)O)c2ccccc21` has an IC50 of 8 µM. Work on `CCCCCCCCN1C(=O)/C(=C/C(=O)O)c2ccccc21` yielded an IC50 of 78 µM.
